The results in this text go back to ChEMBL document CHEMBL3244385, “Antitumor anthracycline antibiotics. Structure-activity and structure-cardiotoxicity relationships of rubidazone analogues” (J Med Chem, 1978).

The structures appear in SMILES notation.

The subject of data set [1] is P388. Kind of data set: In vivo antitumor activity against mouse P388 cells allografted in BDF/CDF mouse assessed as host survival time at 1 mg/kg, ip administered on days 1 to 9 relative to control. In kind it is functional. The note with it: route intraperitoneal. An outline of the steps: (§1)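 P-388 lymphocytic leukemia, 10⁶ cells injected ip into BDF or CDF mice on day 0; drug given ip daily on days 1-9 at the stated dose. Read-out T/C: average survival time of treated mice as percent of untreated controls. Assays run by NCI Drug Research and Development Program.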

Data set [2] relates to P388. Put plainly: In vivo antitumor activity against mouse P388 cells allografted in BDF/CDF mouse assessed as host survival time at 0.25 mg/kg, ip administered on days 1 to 9 relative to control. Format: functional. As to conditions: route intraperitoneal. Summed up: as §1
Data set [3] deals with P388. Put plainly: In vivo antitumor activity against mouse P388 cells allografted in BDF/CDF mouse assessed as host survival time at 2 mg/kg, ip administered on days 1 to 9 relative to control. In kind it is functional. The note with it: route intraperitoneal. An outline of the steps: as §1
Data set [4] has as its system L1210. Kind of data set: Inhibition of DNA synthesis in mouse L1210 cells. Format: functional. The note with it: read-out: ED50 (the source's name).
The test system of data set [5] is P388. Kind of data set: In vivo antitumor activity against mouse P388 cells allografted in BDF/CDF mouse assessed as host survival time at 0.125 mg/kg, ip administered on days 1 to 9 relative to control. The note with it: route intraperitoneal. Format: functional. An outline of the steps: as §1
Data set [6] concerns P388. Kind of data set: In vivo antitumor activity against mouse P388 cells allografted in BDF/CDF mouse assessed as host survival time at 0.5 mg/kg, ip administered on days 1 to 9 relative to control. In kind it is functional. The note with it: route intraperitoneal. Summed up:
as §1

Data set [7] is filed under the species Rattus norvegicus. Put plainly: Cardiotoxicity in rat ECG model relative to adriamycin. The note with it: in vivo.
For data set [8], the system named is P388. Kind of data set: In vivo antitumor activity against mouse P388 cells allografted in BDF/CDF mouse assessed as host survival time at 16 mg/kg, ip administered on days 1 to 9 relative to control. In kind it is functional. The note with it: route intraperitoneal. An outline of the steps: as §1
Data set [9] relates to P388. Put plainly: In vivo antitumor activity against mouse P388 cells allografted in BDF/CDF mouse assessed as host survival time at 4 mg/kg, ip administered on days 1 to 9 relative to control. Format: functional. As to conditions: route intraperitoneal. Summed up: as §1
For data set [10], the system named is P388. Kind of data set: In vivo antitumor activity against mouse P388 cells allografted in BDF/CDF mouse assessed as host survival time at 8 mg/kg, ip administered on days 1 to 9 relative to control. Format: functional. The note with it: route intraperitoneal. Summed up: as §1
The test system of the next data set is Calf thymus DNA. Put plainly: Binding affinity to calf thymus DNA assessed as change in melting temperature at 5 uM by spectrophotometer analysis. In kind it is nucleic-acid assay. As to conditions: Bos taurus. Summed up: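 Drug dissolved in Me2SO, diluted with buffer, then mixed with calf thymus DNA. Final mix: 0.01 M phosphate pH 7, 5×10^-5 M DNA, 5×10^-6 M drug, 10^-5 M EDTA, 5% Me2SO. Absorbance at 259 nm recorded every 30 s while heating at 18 °C/h. Tm is the midpoint of the corrected curve; the shift is taken against DNA alone.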

For data set [11], the system named is L1210. Put plainly: Inhibition of RNA synthesis in mouse L1210 cells. In kind it is functional. The note with it: read-out: ED50 (the source's name).
Data set [12] is filed under the species Rattus norvegicus. Kind of data set: Cardiotoxicity in rat ECG model. The note with it: in vivo.
Data set [13] is described as follows: Dissociation constant, pKa of Ar-COOH group of the compound. Format: physicochemical.
A short description of data set [14]: Partition coefficient, log P of the compound. Format: physicochemical. The note with it: octanol/water.

With `COc1cccc2c1C(=O)c1c(O)c3c(c(O)c1C2=O)C[C@@](O)(/C(C)=N/NC(=O)c1cccc([N+](=O)[O-])c1)C[C@@H]3O[C@H]1C[C@H](N)[C@H](O)[C@H](C)O1.Cl`, the T/C in the data set with P388 [1] was 146%; in the data set on P388 [2] it was 130%; in the data set with P388 [3], 172%; in the data set with P388 [5], 125%; with P388 [6], 130%; with P388 [8], 72%. The T/C with P388 [9] amounted to 190%; in the data set on P388 [10], 202%. The figures for the EC50 in the data set on L1210 [4] and in the data set with L1210 [11] were 3200 nM and 2300 nM, respectively. Further, the Ratio in the data set listed under Rattus norvegicus [7] is reported as 2.3. In the data set on Calf thymus DNA, the ΔTm was determined as 10.5 °C. In the data set listed under Rattus norvegicus [12], this molecule displayed an MCCD of 32 mg/kg. In [13], this molecule showed a pKa of 3.46. The molecule also showed a log partition coefficient (logP) in data set [14] of 0.76.
In the case of `COc1cccc2c1C(=O)c1c(O)c3c(c(O)c1C2=O)C[C@@](O)(C(=O)CO)C[C@@H]3O[C@H]1C[C@H](N)[C@H](O)[C@H](C)O1.Cl` [DOXORUBICIN HYDROCHLORIDE], the T/C was determined as 193% in the data set with P388 [1]; 170% in the data set with P388 [2]; 149% in the data set on P388 [3]; 187% in the data set with P388 [6]; 77% in the data set on P388 [9]. In addition, the EC50 with L1210 [4] was 1500 nM; in the data set with L1210 [11], 670 nM. The Ratio in the data set filed under Rattus norvegicus [7] stood at 1. In the data set with Calf thymus DNA, the ΔTm is 13.4 °C. In the data set filed under Rattus norvegicus [12], this molecule displayed an MCCD of 11 mg/kg. In [14], this molecule returned a logP of 0.3.
Consider `COc1cccc2c1C(=O)c1c(O)c3c(c(O)c1C2=O)C[C@@](O)(/C(CO)=N/NC(=O)c1ccccc1)C[C@@H]3O[C@H]1C[C@H](N)[C@H](O)[C@H](C)O1.Cl`, for which the T/C in the data set with P388 [1] is on record as 154%; with P388 [2] it was 99%; with P388 [3] it was 154%; in the data set on P388 [5] it was 103%; with P388 [6], 126%; with P388 [8], 128%. Also, the T/C came to 172% in the data set on P388 [9] and 201% with P388 [10]. Moreover, the EC50 in the data set with L1210 [4] turned out to be 14000 nM; with L1210 [11] it was 8800 nM. Besides, the Ratio in the data set filed under Rattus norvegicus [7] came to 2.4. Further, the ΔTm in the data set on Calf thymus DNA stood at 8.9 °C. In addition, the MCCD in the data set listed under Rattus norvegicus [12] turned out to be 32 mg/kg. The molecule also showed a pKa in data set [13] of 4.19. The molecule also returned a logP in data set [14] of 0.52.
Regarding `COc1ccc(C(=O)N/N=C(\C)[C@]2(O)Cc3c(O)c4c(c(O)c3[C@@H](O[C@H]3C[C@H](N)[C@H](O)[C@H](C)O3)C2)C(=O)c2c(OC)cccc2C4=O)cc1.Cl`, the T/C in the data set with P388 [1] turned out to be 158%; in the data set on P388 [2], 129%; in the data set with P388 [3], 174%; in the data set with P388 [5], 119%; with P388 [6] it was 136%; with P388 [8], 59%. Also, the T/C with P388 [9] is 211%; with P388 [10], 183%. Moreover, the EC50 in the data set with L1210 [4] was 3100 nM; in the data set on L1210 [11], 1600 nM. In addition, in the data set listed under Rattus norvegicus [7], the Ratio is 1.8. Besides, the ΔTm in the data set with Calf thymus DNA is 10.9 °C. The molecule also registered an MCCD in the data set listed under Rattus norvegicus [12] of 24 mg/kg. The pKa in [13] came to 4.47. The molecule also came in with a logP in [14] of 1.02.
With `COc1cccc2c1C(=O)c1c(O)c3c(c(O)c1C2=O)C[C@@](O)(C(C)=O)C[C@@H]3O[C@H]1C[C@H](N)[C@H](O)[C@H](C)O1` [DAUNORUBICIN], the T/C in the data set on P388 [1] turned out to be 162%; with P388 [2], 152%; in the data set on P388 [3], 112%; in the data set with P388 [6] it was 167%; in the data set with P388 [9], 83%. Besides, the EC50 in the data set on L1210 [4] was found to be 480 nM; in the data set on L1210 [11], 230 nM. Also, the Ratio in the data set filed under Rattus norvegicus [7] stood at 1.3. This molecule gave an MCCD in the data set listed under Rattus norvegicus [12] of 14 mg/kg. The molecule also yielded a logP in [14] of 0.82.
